Assay results as given in ChEMBL document CHEMBL1138119, “Extremely potent orally active benzo[g]quinoline analogue of the dopaminergic prodrug: 1-propyl-trans-2,3,4,4a,5,7,8,9,10,10a-decahydro-1H-benzo-[g]quinolin-6-one [corrected]” (2006).
Activity calls are given as the source filed them. No cut-off for these calls is given here.

How the values were obtained:
[1] = test system: Rattus norvegicus; assay: Effect on striatal dopamine release in rat at 1umol/kg, sc; type: functional, organism-based
Summary of the method: (§1)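 Striatal microdialysis in freely moving rats, done by a previously described procedure. Doses were given sc or po. Dopamine levels are expressed relative to basal dopamine levels, as mean (SEM) from four rats.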

[2] = target: T1, D(4) dopamine receptor (Homo sapiens) (UniProt P21917); assay: Displacement of [3H]nemonapride from human dopamine D4 receptor at 50nM
T1 sequence (whole entry): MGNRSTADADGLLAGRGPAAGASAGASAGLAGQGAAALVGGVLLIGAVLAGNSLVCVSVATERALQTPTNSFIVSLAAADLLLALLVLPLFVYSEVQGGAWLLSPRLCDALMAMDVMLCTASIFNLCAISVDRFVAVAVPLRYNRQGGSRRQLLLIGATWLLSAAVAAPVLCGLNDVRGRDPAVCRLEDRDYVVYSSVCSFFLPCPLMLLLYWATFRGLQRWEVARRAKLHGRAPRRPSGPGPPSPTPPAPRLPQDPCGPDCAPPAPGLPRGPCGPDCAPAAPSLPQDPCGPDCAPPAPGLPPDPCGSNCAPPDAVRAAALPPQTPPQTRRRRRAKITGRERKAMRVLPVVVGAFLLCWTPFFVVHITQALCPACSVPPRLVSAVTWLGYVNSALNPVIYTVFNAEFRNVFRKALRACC
Summary of the method: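 Inhibition of [3H]nemonapride binding (0.50 nM; Kd 0.20 nM) to cloned human D4 receptors, in vitro. Displacement was measured at a single fixed test concentration.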

[3] = target: D(1A) dopamine receptor (Rattus norvegicus) (UniProt P18901); assay: Displacement of [3H]SCH-23390 from dopamine D1 receptor in rat corpus striatum membrane at 100nM; type: cell membranes
D(1A) dopamine receptor (Rattus norvegicus), sequence (P18901 whole entry): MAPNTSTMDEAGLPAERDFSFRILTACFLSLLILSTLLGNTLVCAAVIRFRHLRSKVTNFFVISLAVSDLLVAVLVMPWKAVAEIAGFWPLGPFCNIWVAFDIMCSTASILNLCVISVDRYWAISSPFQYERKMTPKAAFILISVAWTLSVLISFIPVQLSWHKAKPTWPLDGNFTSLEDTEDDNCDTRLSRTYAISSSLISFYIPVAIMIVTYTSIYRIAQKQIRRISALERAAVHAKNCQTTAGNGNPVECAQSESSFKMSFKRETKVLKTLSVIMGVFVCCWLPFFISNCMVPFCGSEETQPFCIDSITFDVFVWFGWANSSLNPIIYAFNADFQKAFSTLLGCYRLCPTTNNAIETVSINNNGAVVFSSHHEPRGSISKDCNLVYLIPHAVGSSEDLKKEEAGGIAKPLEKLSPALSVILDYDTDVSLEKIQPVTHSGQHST

[4] = target: D(2) dopamine receptor (Rattus norvegicus) (UniProt P61169); assay: Displacement of [3H]spiperone from dopamine D2 receptor in rat corpus striatum membrane at 100nM; type: cell membranes
D(2) dopamine receptor (Rattus norvegicus), sequence (P61169 whole entry): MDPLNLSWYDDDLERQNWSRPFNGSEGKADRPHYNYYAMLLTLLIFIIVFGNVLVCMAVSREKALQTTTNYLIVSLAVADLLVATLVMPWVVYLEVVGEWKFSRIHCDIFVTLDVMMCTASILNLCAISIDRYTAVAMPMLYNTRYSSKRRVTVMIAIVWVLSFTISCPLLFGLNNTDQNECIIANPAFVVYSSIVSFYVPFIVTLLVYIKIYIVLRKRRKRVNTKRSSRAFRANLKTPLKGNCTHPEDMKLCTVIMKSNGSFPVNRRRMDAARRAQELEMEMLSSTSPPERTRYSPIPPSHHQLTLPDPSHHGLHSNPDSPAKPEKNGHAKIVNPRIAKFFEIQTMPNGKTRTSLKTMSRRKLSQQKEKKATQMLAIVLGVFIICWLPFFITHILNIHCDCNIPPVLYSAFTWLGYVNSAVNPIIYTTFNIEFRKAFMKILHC
Summary of the method: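 Inhibition of [3H]spiperone binding (0.50 nM; Kd 0.20 nM) to dopamine receptors in rat corpus striatum membranes, in vitro. Displacement was measured at a single fixed test concentration.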

[5] = target: D(3) dopamine receptor (Homo sapiens) (UniProt P35462); assay: Displacement of [3H]spiperone from human dopamine D3 receptor expressed in CHO cells at 50nM; type: cell-based
D(3) dopamine receptor (Homo sapiens), sequence (P35462 whole entry): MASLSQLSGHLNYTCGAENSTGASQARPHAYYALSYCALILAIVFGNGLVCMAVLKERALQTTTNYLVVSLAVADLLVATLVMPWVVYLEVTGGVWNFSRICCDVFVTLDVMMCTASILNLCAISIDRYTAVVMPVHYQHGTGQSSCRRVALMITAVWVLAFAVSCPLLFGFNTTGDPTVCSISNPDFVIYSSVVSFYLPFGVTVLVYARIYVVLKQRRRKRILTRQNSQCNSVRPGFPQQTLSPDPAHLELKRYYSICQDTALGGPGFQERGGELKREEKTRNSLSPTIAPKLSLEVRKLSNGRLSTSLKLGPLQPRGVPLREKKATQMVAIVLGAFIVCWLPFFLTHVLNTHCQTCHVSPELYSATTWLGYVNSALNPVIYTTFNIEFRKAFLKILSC
Summary of the method: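 CHO membranes with cloned human D3 (26 µg protein) in 25 mM Tris-HCl pH 7.4, 6.0 mM MgCl2, 1.0 mM EDTA. […] Incubated 60 min at 25 °C, filtered on PEI-treated GF/C, and counted by scintillation. Measured at a single test concentration.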

[6] = test system: Rattus norvegicus; assay: Decrease in striatal dopamine levels in rat at 10 nmol/kg, po; type: functional; parameters: scale not given: the % may be the effect or the level left; summary of the method: as §1
[7] = test system: Rattus norvegicus; assay: Decrease in striatal dopamine levels in rat at 3 nmol/kg, sc; type: functional; parameters: scale not given: the % may be the effect or the level left; summary of the method: as §1
[8] = test system: Rattus norvegicus; assay: Decrease in striatal dopamine levels in rat at 10 nmol/kg, sc; type: functional; parameters: scale not given: the % may be the effect or the level left; summary of the method: as §1
[9] = test system: Rattus norvegicus; assay: Decrease in striatal dopamine levels in rat at 3 nmol/kg, po; type: functional; parameters: scale not given: the % may be the effect or the level left; summary of the method: as §1
[10] = test system: Rattus norvegicus; assay: Decrease in striatal dopamine levels in rat at 1 nmol/kg, sc; type: functional; parameters: scale not given: the % may be the effect or the level left; summary of the method: as §1

| Compound | Activity [1] | Activity [2] | Activity [3] | Activity [4] | Activity [5] | Activity [6] | Activity [7] | Activity [8] | Activity [9] | Activity [10] |
| --- | --- | --- | --- | --- | --- | --- | --- | --- | --- | --- |
| CCCN1CCCC2CC3=C(CCCC3=O)CC21 (single isomer, unassigned; (+)) | inactive | -19% | 7% | 3% | 28% |  |  |  |  |  |
| CCCN1CCCC2CC3=C(CCCC3=O)CC21 (single isomer, unassigned; (-)) [listing 1 of 2 here] |  |  |  |  |  | 60% | 20% | 20% | 45% | 20% |
| CCCN1CCCC2CC3=C(CCCC3=O)CC21 (single isomer, unassigned; (-)) [listing 2 of 2 here] |  | -4% | -1% | 15% | 23% |  |  |  |  |  |
